ChEMBL document CHEMBL3739392, “Development of highly potent phosphodiesterase 10A (PDE10A) inhibitors: Synthesis and in vitro evaluation of 1,8-dipyridinyl- and 1-pyridinyl-substituted imidazo[1,5-a]quinoxalines” (Eur J Med Chem, 2016)
pIC50: −log10 of the molar value.

Tests used:
[1] = molecular target: cGMP-dependent 3',5'-cyclic phosphodiesterase (Homo sapiens, UniProt O00408); test: Inhibition of cGMP activated human recombinant PDE2A using [3H]cAMP as substrate after 30 mins by scintillation proximity assay
How it was run: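 PDE2A (NM002599) activated with 1 µM cGMP; substrate 0.5 µM [3H]cAMP; scintillation proximity read-out at varied inhibitor concentrations with fixed enzyme amount; IC50 from two-parameter Hill model.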

[2] = molecular target: cAMP and cAMP-inhibited cGMP 3',5'-cyclic phosphodiesterase 10A (Homo sapiens, UniProt Q9Y233); test: Inhibition of human recombinant PDE10A1 expressed in baculovirus infected insect SF21 cells using [3H]cAMP as substrate after 30 mins by scintillation proximity assay
How it was run: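 Cytosolic PDE10A1 from Sf21 lysate (sonication in Tris-HCl/EDTA/sucrose pH 7.4, 48000 g supernatant, stored -70°C). Assay in 50 mM Tris-HCl/5 mM MgCl2 with 0.1 µM [3H]cAMP, started by substrate, 37°C for 30 min; stopped with Ysi-SPA beads, settled 1 h, scintillation counting. Enzyme amount optimized per preparation; no-enzyme blank for non-specific activity; IC50 by two-parameter Hill model.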

Homo sapiens = species on record: Homo sapiens; test: Selectivity factor, ratio of IC50 for human recombinant PDE2A to IC50 for human recombinant PDE10A1
[3] = molecular target: Dual specificity calcium/calmodulin-dependent 3',5'-cyclic nucleotide phosphodiesterase 1B (Homo sapiens, UniProt Q01064); test: Inhibition of human PDE1B using [3H]cAMP as substrate after 30 mins by scintillation proximity assay
[4] = molecular target: cGMP-inhibited 3',5'-cyclic phosphodiesterase 3A (Homo sapiens, UniProt Q14432); test: Inhibition of human PDE3A using [3H]cAMP as substrate after 30 mins by scintillation proximity assay
cGMP-inhibited 3',5'-cyclic phosphodiesterase 3A, sequence (Q14432 whole entry): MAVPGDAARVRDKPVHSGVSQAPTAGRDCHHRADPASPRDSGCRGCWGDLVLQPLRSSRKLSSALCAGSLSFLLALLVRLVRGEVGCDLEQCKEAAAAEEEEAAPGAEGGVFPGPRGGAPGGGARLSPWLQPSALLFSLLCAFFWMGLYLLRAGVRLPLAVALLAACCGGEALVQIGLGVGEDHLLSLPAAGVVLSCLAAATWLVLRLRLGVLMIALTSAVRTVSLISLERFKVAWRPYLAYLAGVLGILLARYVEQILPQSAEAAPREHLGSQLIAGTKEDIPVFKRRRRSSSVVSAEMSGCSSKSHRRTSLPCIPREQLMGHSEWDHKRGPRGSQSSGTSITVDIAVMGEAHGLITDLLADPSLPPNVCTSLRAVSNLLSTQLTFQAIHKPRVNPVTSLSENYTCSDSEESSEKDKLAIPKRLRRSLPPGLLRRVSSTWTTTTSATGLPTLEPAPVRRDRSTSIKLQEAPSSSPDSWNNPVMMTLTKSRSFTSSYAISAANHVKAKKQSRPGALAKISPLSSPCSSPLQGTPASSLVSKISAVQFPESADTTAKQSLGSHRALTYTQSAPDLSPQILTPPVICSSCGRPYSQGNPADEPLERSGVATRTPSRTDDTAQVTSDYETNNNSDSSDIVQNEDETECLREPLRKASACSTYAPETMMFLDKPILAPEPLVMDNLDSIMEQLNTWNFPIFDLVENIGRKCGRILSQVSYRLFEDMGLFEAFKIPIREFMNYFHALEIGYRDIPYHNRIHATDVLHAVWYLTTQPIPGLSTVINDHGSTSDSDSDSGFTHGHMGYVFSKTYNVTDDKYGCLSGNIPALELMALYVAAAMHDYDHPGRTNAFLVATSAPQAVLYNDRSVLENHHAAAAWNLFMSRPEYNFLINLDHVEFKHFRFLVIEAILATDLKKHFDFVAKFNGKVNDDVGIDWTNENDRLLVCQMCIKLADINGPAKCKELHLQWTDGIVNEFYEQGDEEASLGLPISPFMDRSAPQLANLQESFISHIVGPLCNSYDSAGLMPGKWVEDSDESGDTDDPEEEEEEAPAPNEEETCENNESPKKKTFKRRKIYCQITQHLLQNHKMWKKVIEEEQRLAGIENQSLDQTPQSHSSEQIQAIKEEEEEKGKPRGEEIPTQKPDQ

[5] = molecular target: 3',5'-cyclic-AMP phosphodiesterase 4A (Homo sapiens, UniProt P27815); test: Inhibition of human PDE4A using [3H]cAMP as substrate after 30 mins by scintillation proximity assay
3',5'-cyclic-AMP phosphodiesterase 4A, sequence (P27815 whole entry): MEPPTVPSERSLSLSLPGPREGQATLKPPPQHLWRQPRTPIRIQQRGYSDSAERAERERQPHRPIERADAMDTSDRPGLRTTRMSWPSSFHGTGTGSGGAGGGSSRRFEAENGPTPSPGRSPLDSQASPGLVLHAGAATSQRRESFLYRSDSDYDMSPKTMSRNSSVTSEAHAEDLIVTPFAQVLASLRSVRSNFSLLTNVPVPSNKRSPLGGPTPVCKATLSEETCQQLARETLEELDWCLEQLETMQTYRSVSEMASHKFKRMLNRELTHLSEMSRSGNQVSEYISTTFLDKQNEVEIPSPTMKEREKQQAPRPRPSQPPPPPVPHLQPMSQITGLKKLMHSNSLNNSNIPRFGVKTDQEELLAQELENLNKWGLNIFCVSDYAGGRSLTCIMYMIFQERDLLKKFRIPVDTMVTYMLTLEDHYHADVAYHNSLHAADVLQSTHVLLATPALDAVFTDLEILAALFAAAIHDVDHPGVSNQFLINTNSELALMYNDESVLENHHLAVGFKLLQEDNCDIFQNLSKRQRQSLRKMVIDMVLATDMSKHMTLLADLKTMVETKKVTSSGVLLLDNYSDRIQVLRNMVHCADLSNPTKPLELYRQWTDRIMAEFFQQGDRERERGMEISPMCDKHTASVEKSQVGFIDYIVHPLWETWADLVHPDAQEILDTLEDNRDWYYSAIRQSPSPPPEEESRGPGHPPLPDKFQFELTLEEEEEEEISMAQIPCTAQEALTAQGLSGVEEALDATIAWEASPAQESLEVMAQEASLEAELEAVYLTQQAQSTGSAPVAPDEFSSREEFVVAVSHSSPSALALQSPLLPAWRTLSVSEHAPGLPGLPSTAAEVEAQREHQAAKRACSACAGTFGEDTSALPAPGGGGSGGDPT

[6] = molecular target: cGMP-specific 3',5'-cyclic phosphodiesterase (Homo sapiens, UniProt O76074); test: Inhibition of human PDE5A using [3H]cAMP as substrate after 30 mins by scintillation proximity assay
[7] = Inhibition of bovine PDE6 using [3H]cAMP as substrate after 30 mins by scintillation proximity assay; design: species or system Bos taurus
[8] = molecular target: 3',5'-cyclic-AMP phosphodiesterase 7B (Homo sapiens, UniProt Q9NP56); test: Inhibition of human PDE7B using [3H]cAMP as substrate after 30 mins by scintillation proximity assay
3',5'-cyclic-AMP phosphodiesterase 7B, sequence (Q9NP56 whole entry): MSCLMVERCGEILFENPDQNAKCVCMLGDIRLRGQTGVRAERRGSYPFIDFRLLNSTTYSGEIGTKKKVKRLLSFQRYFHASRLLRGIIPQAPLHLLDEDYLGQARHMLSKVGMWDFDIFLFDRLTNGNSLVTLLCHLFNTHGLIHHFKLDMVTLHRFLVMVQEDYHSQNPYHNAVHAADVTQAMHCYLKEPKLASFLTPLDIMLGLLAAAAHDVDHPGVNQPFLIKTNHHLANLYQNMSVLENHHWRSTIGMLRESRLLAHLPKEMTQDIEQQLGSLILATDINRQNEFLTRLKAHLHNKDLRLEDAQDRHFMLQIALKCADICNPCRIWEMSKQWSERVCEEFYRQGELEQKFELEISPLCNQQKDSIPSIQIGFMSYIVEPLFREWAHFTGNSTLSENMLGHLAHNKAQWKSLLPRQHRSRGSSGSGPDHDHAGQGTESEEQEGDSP

[9] = molecular target: High affinity cAMP-specific and IBMX-insensitive 3',5'-cyclic phosphodiesterase 8A (Homo sapiens, UniProt O60658); test: Inhibition of human PDE8A using [3H]cAMP as substrate after 30 mins by scintillation proximity assay
High affinity cAMP-specific and IBMX-insensitive 3',5'-cyclic phosphodiesterase 8A, sequence (O60658 whole entry): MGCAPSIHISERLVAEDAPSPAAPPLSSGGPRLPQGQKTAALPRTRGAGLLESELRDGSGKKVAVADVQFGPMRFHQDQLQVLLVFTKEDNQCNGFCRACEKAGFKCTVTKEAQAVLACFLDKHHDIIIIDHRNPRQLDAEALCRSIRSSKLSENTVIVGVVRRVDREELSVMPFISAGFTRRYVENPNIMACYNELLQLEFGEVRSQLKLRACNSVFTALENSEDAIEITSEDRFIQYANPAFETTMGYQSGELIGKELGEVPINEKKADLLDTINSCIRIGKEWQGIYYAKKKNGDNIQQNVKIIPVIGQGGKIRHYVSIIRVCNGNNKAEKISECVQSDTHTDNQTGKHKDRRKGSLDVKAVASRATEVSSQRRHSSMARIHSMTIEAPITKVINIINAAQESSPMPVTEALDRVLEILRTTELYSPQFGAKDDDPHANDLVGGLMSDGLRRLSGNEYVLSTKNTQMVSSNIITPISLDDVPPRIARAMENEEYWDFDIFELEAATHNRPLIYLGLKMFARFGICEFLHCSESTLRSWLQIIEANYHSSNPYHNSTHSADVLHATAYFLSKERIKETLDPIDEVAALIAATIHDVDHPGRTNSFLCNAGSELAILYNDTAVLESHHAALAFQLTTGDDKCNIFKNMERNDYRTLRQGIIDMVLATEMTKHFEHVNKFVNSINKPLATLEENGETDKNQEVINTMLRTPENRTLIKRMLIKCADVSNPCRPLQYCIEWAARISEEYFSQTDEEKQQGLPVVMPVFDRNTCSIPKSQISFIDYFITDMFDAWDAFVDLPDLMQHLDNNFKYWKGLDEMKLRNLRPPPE

[10] = molecular target: High affinity cGMP-specific 3',5'-cyclic phosphodiesterase 9A (Homo sapiens, UniProt O76083); test: Inhibition of human PDE9A using [3H]cAMP as substrate after 30 mins by scintillation proximity assay
High affinity cGMP-specific 3',5'-cyclic phosphodiesterase 9A, sequence (O76083 whole entry): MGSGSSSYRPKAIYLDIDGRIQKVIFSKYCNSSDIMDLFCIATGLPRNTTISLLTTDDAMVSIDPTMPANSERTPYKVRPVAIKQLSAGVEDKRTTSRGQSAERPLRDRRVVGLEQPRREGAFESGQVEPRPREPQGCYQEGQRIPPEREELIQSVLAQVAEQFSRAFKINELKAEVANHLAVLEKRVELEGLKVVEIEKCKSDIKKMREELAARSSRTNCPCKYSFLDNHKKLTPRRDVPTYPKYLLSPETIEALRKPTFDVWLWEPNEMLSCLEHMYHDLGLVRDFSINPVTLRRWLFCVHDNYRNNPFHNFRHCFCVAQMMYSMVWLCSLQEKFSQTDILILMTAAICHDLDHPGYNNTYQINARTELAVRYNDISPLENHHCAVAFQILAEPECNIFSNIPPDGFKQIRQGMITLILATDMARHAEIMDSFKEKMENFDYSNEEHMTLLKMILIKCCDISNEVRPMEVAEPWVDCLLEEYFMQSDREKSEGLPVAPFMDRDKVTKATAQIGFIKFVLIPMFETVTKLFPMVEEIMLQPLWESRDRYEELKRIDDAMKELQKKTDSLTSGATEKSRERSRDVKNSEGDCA

[11] = molecular target: Dual 3',5'-cyclic-AMP and -GMP phosphodiesterase 11A (Homo sapiens, UniProt Q9HCR9); test: Inhibition of human PDE11A using [3H]cAMP as substrate after 30 mins by scintillation proximity assay
Dual 3',5'-cyclic-AMP and -GMP phosphodiesterase 11A, sequence (Q9HCR9 whole entry): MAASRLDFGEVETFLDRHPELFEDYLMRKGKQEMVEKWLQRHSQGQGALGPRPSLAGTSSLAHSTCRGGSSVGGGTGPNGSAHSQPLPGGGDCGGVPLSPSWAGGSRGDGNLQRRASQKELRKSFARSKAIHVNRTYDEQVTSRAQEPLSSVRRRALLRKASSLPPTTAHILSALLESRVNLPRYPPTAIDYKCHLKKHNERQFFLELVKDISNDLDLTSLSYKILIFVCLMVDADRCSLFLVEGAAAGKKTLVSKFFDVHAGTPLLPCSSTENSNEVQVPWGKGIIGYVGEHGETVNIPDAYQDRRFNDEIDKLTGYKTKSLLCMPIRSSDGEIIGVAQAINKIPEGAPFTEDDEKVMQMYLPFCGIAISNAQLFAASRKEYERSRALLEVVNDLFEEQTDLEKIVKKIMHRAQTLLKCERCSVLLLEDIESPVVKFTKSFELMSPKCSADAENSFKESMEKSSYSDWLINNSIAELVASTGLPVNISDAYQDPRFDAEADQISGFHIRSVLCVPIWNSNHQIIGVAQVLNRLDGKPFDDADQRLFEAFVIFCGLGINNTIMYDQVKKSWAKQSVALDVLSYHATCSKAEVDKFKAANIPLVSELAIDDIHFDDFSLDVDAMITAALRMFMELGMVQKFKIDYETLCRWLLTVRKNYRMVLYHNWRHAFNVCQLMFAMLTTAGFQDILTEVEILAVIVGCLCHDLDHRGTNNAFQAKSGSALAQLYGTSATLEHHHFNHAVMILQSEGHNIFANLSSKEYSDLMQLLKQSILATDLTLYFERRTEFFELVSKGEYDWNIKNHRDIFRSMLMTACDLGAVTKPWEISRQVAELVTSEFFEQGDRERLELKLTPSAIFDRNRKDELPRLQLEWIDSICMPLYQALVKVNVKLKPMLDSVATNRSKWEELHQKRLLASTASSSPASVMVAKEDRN

Row | SMILES | pIC50 [1] | pIC50 [2] | Ratio IC50 (Homo sapiens) | pIC50 [3] | pIC50 [4] | pIC50 [5] | pIC50 [6] | pIC50 [7] | pIC50 [8] | pIC50 [9] | pIC50 [10] | pIC50 [11]
1 | COc1cc(Br)cc2c1nc(C)c1c(C)nc(-c3ccnc(F)c3)n12 | < 6.00 | 8.50 | > 312 |  |  |  |  |  |  |  |  | 
2 | COc1cc(-c2ccncc2)cc2c1nc(C)c1c(C)nc(-c3ccc(F)nc3)n12 | 6.79 | 9.00 | 164 | < 6.00 | < 6.00 | < 6.00 | 6.71 | 6.23 | > 6.00 | < 6.00 | < 6.00 | 6.38
3 | COc1cc(-c2ccc(F)nc2)cc2c1nc(C)c1c(C)nc(Br)n12 | < 6.00 | 7.99 | > 97 |  |  |  |  |  |  |  |  | 
4 | COc1cc(Br)cc2c1nc(C)c1c(C)nc(-c3ccc(F)nc3)n12 | < 6.00 | 8.53 | > 339 | < 6.00 | < 6.00 | < 6.00 | < 6.00 | < 6.00 | < 6.00 | < 6.00 | < 6.00 | < 6.00
5 | COc1cc(-c2cccnc2)cc2c1nc(C)c1c(C)nc(-c3cccnc3F)n12 | 8.46 | 10.43 | 94 | < 6.00 | < 6.00 | > 6.00 | 7.04 | 6.75 | < 6.00 | < 6.00 | < 6.00 | 6.34
6 | COc1cc(-c2ccc(F)nc2)cc2c1nc(C)c1c(C)nc(-c3ccncc3)n12 | 7.18 | 9.39 | 160 | < 6.00 | < 6.00 | 6.08 | 6.70 | < 6.00 | < 6.00 | < 6.00 | < 6.00 | < 6.00
7 | COc1cc(C#N)cc2c1nc(C)c1c(C)nc(-c3cccnc3F)n12 | 7.01 | 8.77 | 58 |  |  |  |  |  |  |  |  | 
8 | COc1cc(-c2cccnc2)cc2c1nc(C)c1c(C)nc(-c3cccnc3)n12 | 7.96 | 9.96 | 99 | < 6.00 | < 6.00 | 6.00 | 6.63 | 6.37 | < 6.00 | < 6.00 | < 6.00 | 6.54
9 | COc1cc(Br)cc2c1nc(C)c1c(C)nc(-c3cccnc3F)n12 | 7.62 | 9.92 | 199 | < 6.00 | < 6.00 | < 6.00 | 6.22 | 6.36 | < 6.00 | < 6.00 | < 6.00 | 6.31
10 | COc1cc(C#N)cc2c1nc(C)c1c(C)nc(-c3ccc(F)nc3)n12 | < 6.00 | 7.69 | > 49 |  |  |  |  |  |  |  |  | 
11 | COc1cc(-c2cccnc2)cc2c1nc(C)c1c(C)nc(-c3ccnc(F)c3)n12 | 7.33 | 9.34 | 102 |  |  |  |  |  |  |  |  | 
12 | COc1cc(-c2ccc(F)nc2)cc2c1nc(C)c1c(C)nc(-c3cccnc3)n12 | 7.53 | 9.48 | 88 | < 6.00 | < 6.00 | < 6.00 | 6.55 | 6.20 | < 6.00 | < 6.00 | < 6.00 | 6.54

More lines, in order of rising pIC50 [2], values ahead:

Row | pIC50 [1] | pIC50 [2] | Ratio IC50 (Homo sapiens) | pIC50 [3] | pIC50 [4] | pIC50 [5] | pIC50 [6] | pIC50 [7] | pIC50 [8] | pIC50 [9] | pIC50 [10] | pIC50 [11] | SMILES
13 | < 6.00 | 7.58 | > 38 |  |  |  |  |  |  |  |  |  | COc1cc(-c2ccc(F)nc2)cc2c1nc(C)c1c(C)ncn12
14 |  | 7.80 |  |  |  |  |  |  |  |  |  |  | COc1cc2ncnc(N3CC[C@@H](Oc4cnc5ccccc5n4)C3)c2cc1OC
15 | 6.40 | 8.48 | 120 | < 6.00 | < 6.00 | < 6.00 | < 6.00 | < 6.00 | < 6.00 | < 6.00 | < 6.00 | < 6.00 | COc1cc(-c2ccc(F)nc2)cc2c1nc(C)c1c(C)nc(-c3ccc(F)nc3)n12
16 | 6.32 | 8.80 | 306 |  |  |  |  |  |  |  |  |  | COc1cc(-c2ccnc(F)c2)cc2c1nc(C)c1c(C)nc(-c3ccnc(F)c3)n12
17 | 7.10 | 9.06 | 90 | < 6.00 | < 6.00 | < 6.00 | 6.64 | 6.25 | < 6.00 | < 6.00 | < 6.00 | 6.40 | COc1cc(-c2cccnc2)cc2c1nc(C)c1c(C)nc(-c3ccc(F)nc3)n12
18 | 8.69 | 10.32 | 43 |  |  |  |  |  |  |  |  |  | COc1cc(-c2cccnc2F)cc2c1nc(C)c1c(C)nc(-c3cccnc3F)n12
